PfGluPho inh: PfG6PD enzyme inhibitors, primary screen, biochemical, fluorescence intensity, uHTS; PfGluPho enzyme, NADPH resazurin-diaphorase fluorescence; inhibition, % at 20 µM; AID 504690, 2011; 350,000 tested, 0.78% active;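 active = inhibition reaching at least a set limit at 20 µM in the primary screen, cut at about 59% in these data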;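 also: 0% = DMSO wells with substrate and 100% = DMSO wells lacking glucose-6-phosphate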
Tb hexokinase: Trypanosoma brucei hexokinase 1 inhibitors, primary screen, biochemical, G6PDH-coupled NADH absorbance, MLSCN library | 220,000 tested, 0.11% active | inhibition, % at 10 µM | recombinant TbHK1, G6PDH-coupled NADH A340 | hexokinase 1 [Trypanosoma brucei] | AID 1430, 2008;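 active = inhibition of 50% or more in the single-dose primary screen; inactive = inhibition below 50%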
HKDC1 inh: HKDC1 hexokinase inhibitors, primary screen, biochemical, fluorescence, uHTS; recombinant HKDC1, G6PDH/diaphorase resazurin coupled fluorescence; 340,000 tested, 0.16% active; inhibition, % at 20 µM; Q2TB90; AID 493160, 2011;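 active = inhibition above about 35% when tested at 20 µM, limit read from the data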;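 also: plate controls were DMSO wells with enzyme for no effect and DMSO wells lacking enzyme for full effect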
Target sequence (Q2TB90 whole entry, looked up): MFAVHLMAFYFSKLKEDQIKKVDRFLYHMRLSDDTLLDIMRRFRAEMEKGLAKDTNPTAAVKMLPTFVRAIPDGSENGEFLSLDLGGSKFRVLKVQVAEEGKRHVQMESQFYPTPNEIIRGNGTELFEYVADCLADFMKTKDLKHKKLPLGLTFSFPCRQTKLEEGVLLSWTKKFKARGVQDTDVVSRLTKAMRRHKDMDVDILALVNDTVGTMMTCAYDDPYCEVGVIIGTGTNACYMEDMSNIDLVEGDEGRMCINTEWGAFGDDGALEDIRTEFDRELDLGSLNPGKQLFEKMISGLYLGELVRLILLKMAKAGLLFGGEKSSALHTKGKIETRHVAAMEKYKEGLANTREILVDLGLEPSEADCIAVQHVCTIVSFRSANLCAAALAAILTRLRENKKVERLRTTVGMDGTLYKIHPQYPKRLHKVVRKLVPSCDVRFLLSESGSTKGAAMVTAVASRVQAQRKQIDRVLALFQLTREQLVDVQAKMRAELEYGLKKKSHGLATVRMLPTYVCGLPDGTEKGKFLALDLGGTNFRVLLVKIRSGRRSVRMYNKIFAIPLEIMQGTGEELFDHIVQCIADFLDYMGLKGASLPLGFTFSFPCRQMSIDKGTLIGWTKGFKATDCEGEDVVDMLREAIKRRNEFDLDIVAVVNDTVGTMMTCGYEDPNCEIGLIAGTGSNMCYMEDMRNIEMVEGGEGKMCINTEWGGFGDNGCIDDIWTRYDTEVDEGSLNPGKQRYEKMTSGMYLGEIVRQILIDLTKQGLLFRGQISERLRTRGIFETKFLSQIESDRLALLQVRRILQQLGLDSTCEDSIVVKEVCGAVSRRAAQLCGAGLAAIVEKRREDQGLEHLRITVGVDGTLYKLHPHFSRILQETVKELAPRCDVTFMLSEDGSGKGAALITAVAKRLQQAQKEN
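Incubation: 90 min at room temperature in dark / Material: recombinant HKDC1 (HK5) hexokinase enzyme, produced in-house / Quantity: enzyme 5 µg/mL final / Compound: one dose of 20 µM, 1% DMSO / Reagent: glucose and ATP substrates / Buffer or medium: Tris pH 8.0 buffer with MgCl2, Tween-20, BSA, BME / Technique: resorufin fluorescence at 613 nm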
G6PDH CS: L. mesenteroides G6PDH inhibitors, counter-screen for G6PDH-coupled screening assays, biochemical, Leuconostoc mesenteroides enzyme; glucose-6-phosphate dehydrogenase [Leuconostoc mesenteroides]; Purified L. mesenteroides G6PDH, diaphorase/resazurin coupled fluorescence, 45 min; inhibition, % at 5 µM; 200,000 tested, 0.12% active; in the data active = inhibition above about 50%
Diaphorase inh: diaphorase inhibitors and chemical oxidizers, primary screen, counter-screen for diaphorase-coupled primary assays, biochemical, uHTS, resorufin fluorescence; diaphorase resazurin-to-resorufin fluorescence, NADH, 16 min; bacterial (C. kluyveri) enzyme, not human; inhibition, % at 20 µM; 190,000 tested, 0.69% active; AID 1217, 2008;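 active = primary screen inhibition at 20 µM above a set limit, cut at about 50% in these data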;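 also: plate controls were DMSO with full reaction for no effect and wells lacking NADH for full effect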
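controls = No-NADH positive control and DMSO neutral control | system = Clostridium kluyveri diaphorase enzyme | timing = reaction incubation of 16 min at room temperature | signal = resorufin fluorescence 544/590 nm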
HKDC1 act conf2: HKDC1 hexokinase activators, confirmation, biochemical, single concentration | shares compounds with HKDC1 inh | recombinant HKDC1, G6PDH/diaphorase resazurin fluorescence; hits give low values | 740 tested, 14% active | inhibition, % at 20 µM;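 active = inhibition at or below a set negative limit, negative inhibition meaning the enzyme was activated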
PfG6PD confirm: PfG6PD inhibitors, hit retest, confirmation, biochemical, fluorescence intensity, single concentration; shares compounds with PfGluPho inh; inhibition, % at 20 µM; recombinant PfGluPho, NADPH-diaphorase-resazurin fluorescence; 2,400 tested, 34% active;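 active = inhibition of at least 50% at 20 µM in any single replicate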;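 also: 0% = DMSO with substrate and 100% = DMSO lacking glucose-6-phosphate substrate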
Starred values were filed as active, the others as inactive; nt = no result shown. Hits are enriched below; roughly 1.3% of the tested compounds scored in any of these assays.

SMILES | PfGluPho inh | Tb hexokinase | HKDC1 inh | G6PDH CS | Diaphorase inh | HKDC1 act conf2 | others
O=C(NCC1=C(c2ccc3ccccc3c2)C[C@@H]2CC[C@H]1N2Cc1ccco1)c1ccncc1 | 6 | nt | nt | nt | nt | nt
Cc1ccc(OP2(=O)Nc3cc(C)c(C)cc3S2)cc1 (stereo not drawn) | 46 | nt | -41 | nt | nt | -23
O=C1NC2C(O)C(O)C(O)C(O)C2c2cc3c(c(O)c21)OCO3 (stereo not drawn) | 1 | nt | 1 | nt | nt | nt
Cc1cc(C)c(C)c(C(O)(C(=O)O)c2ccccc2)c1 (stereo not drawn) | -15 | nt | nt | nt | nt | nt
C=CCNC(=O)c1c(N)n(Cc2ccco2)c2nc3ccccc3nc12 | 32 | -14 | 5 | 0 | 30 | nt
CCCCCc1nc2c(c(=O)c3ccccc3n2C)c(=O)n1C1CCCCCC1 | 9 | 8 | 31 | -22 | -5 | 17
CCOC(=O)c1c(-n2c(C)cc(C=C3C(=O)NC(=O)NC3=O)c2C)sc2c1CCCC2 | -4 | 7 | 41* | 5 | 10 | 30
Cc1cccc(N2C(=O)NC(=O)/C(=C\c3ccc4c(c3)CCCN4Cc3ccccc3)C2=O)c1 | 12 | 10 | 45* | -4 | 13 | 45
CN1CCc2cc3c(c4c2C1Cc1ccccc1-4)OCO3 (stereo not drawn) | 89* | nt | 32 | nt | nt | -1 | PfG6PD confirm=24
COc1cc2c(cc1OC)-c1c(OC)c(OC)c(OC)c3ccnc(c13)C2=O | 48 | -12 | 50* | 19 | 55* | 57
COc1cc2c(cc1O)C[C@H]1c3c(cc(O)c(OC)c3-2)CCN1C | -3 | nt | 9 | nt | nt | nt
COC(=O)C[C@]1(C(=O)OC)CN(C#N)N(c2ccc(Cl)cc2)C12c1ccccc1-c1ccccc12 | 22 | -8 | 87* | 4 | 16 | 62
O=C1NC(=O)C(=Cc2ccc(SC3CCCCC3)o2)C(=O)N1 | 42 | 4 | 8 | -3 | 36 | nt
CCCCCc1nc2ccccc2c(=O)n1-c1ccccc1[N+](=O)[O-] | 3 | 30 | -7 | 8 | 25 | nt
Cc1cc(/C=C2\C(=O)NC(=O)N(c3ccccc3F)C2=O)c(C)n1-c1cc(C(=O)O)cc(C(=O)O)c1 | -4 | nt | 2 | nt | nt | nt
COc1cc(/C=C/c2nc3ccccc3c(=O)n2-c2cccc(O)c2)ccc1O | 25 | -27 | 1 | nt | nt | nt
COC(=O)[C@@H]1[C@@H](C(=O)OC)C2(c3ccccc3-c3ccccc32)N(c2ccc(Cl)cc2)N1C#N | 15 | -17 | 62* | 2 | 17 | 43
CC/C(=N\NC(=O)c1ccccc1O)c1c(O)n(C2CCCCC2)c(=O)[nH]c1=O | -35 | nt | -3 | nt | nt | nt
COC1=C(C)C(=O)O[C@]12C(=O)C(C)=C1CCCCN3[C@H]([C@@H]4C[C@H](C)C(=O)O4)CC[C@]132 | 1 | nt | 2 | nt | nt | nt
Cc1ccc(N2C(=O)NC(=O)/C(=C/c3ccoc3)C2=O)cc1 | 22 | 14 | 39* | nt | nt | -3
CC(=O)n1cc(C=C2C(=O)NC(=O)NC2=O)c2ccccc21 | 66* | nt | 4 | nt | nt | nt | PfG6PD confirm=-20
COc1cc(CC2(CCc3ccncc3)C(=O)NC(=O)NC2=O)cc(OC)c1OC | -10 | 0 | -8 | 6 | 15 | nt

High-throughput results (PubChem)
